The text below walks through data of ChEMBL document CHEMBL3872269, “Design, synthesis and cytotoxic activities of scopoletin-isoxazole and scopoletin-pyrazole hybrids” (Bioorg Med Chem Lett, 2017).

pIC50: −log10 of the molar value. Bounds are passed on as bounds.

Assay [1] can be described thus: Growth inhibition of human HCT116 cells after 48 hrs by MTT assay. Type of assay: functional, cell-based. Particulars: HCT-116, 48 h. Put shortly:
(§1)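 In vitro cytotoxicity screen on human cell lines. Value reported as IC50, the concentration causing 50% inhibition of the cells.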
Background: Tetrazolium assays rely on reduction of a dye to a coloured formazan, in cell work by metabolically active cells.

Assay [2] is described as follows: Growth inhibition of human HFL1 cells after 48 hrs by MTT assay. In kind it is cell-based. The settings on record: HFL1, 48 h. Summed up:
as §1

Assay [3] can be described thus: Growth inhibition of human SW620 cells after 48 hrs by MTT assay. The settings on record: SW-620, 48 h. In kind it is functional, cell-based. Summed up: as §1
The nature of assay [4]: Growth inhibition of human HuH7 cells after 48 hrs by MTT assay. Type of assay: functional, cell-based. Particulars: Huh-7, 48 h. Put shortly:
as §1

The pIC50 is the IC50 on a negative log10 scale, so that one unit is a factor of ten. Take `COc1cc2cc(NC(=O)c3c(C)noc3-c3ccc([N+](=O)[O-])cc3)c(=O)oc2cc1OCCN1CCOCC1`: the pIC50 in assay [1] is 4.99; in assay [2], 4.13; in assay [3] it was 4.98; in assay [4] it was 4.92.
Take `COc1cc2ccc(=O)oc2cc1OC(=O)c1c(C)noc1-c1ccc(Cl)cc1`: the negative logarithm of the IC50 (pIC50) in assay [1] is 4.96; in assay [2], 4.37; in assay [3], 4.90; in assay [4], 4.91.
For `COc1cc2ccc(=O)oc2cc1OC(=O)c1c(C)noc1-c1ccccc1` the same measures were 4.64, 4.16, 4.63 and below 4.60.
For `COc1cc2ccc(=O)oc2cc1OC(=O)c1c(C)noc1-c1ccc([N+](=O)[O-])cc1` the same measures were 5.04, 4.04, 5.01 and 5.06.
In the case of `COc1cc2ccc(=O)oc2cc1O` [SCOPOLETIN], the negative-log IC50 (pIC50) in assay [1], in assay [3] and in assay [4] was below 4.60 each time.
As to `COc1cc2cc(NC(=O)c3c(C)noc3-c3ccccc3F)c(=O)oc2cc1OCCN1CCOCC1`, the pIC50 was 4.81 in assay [1], 4.16 in assay [2], 4.86 in assay [3] and 4.83 in assay [4].
As to `COc1cc2ccc(=O)oc2cc1OC(=O)c1c(-c2ccccc2F)n[nH]c1C`, the pIC50 in assay [1], in assay [3] and in assay [4] was below 4.60 in each case.
With `COc1cc2cc(NC(=O)c3c(C)noc3-c3ccccc3)c(=O)oc2cc1OCCN1CCOCC1`, the pIC50 in assay [1] was 4.68; in assay [3], below 4.60; in assay [4] it was below 4.60.
In the case of `CCN(CC)CCNC(=O)c1c(C)[nH]c(/C=C2\C(=O)Nc3ccc(F)cc32)c1C` [SUNITINIB], the values for the negative-log IC50 (pIC50) in assay [1], in assay [3] and in assay [4] were 5.25, 5.20 and 5.52, respectively.
Consider `COc1cc2ccc(=O)oc2cc1OC(=O)c1c(-c2ccc(Cl)cc2)n[nH]c1C`, for which the pIC50 in assay [1] is 4.86; in assay [2] it was 4.33; in assay [3], 4.77; in assay [4], 4.79.
Turning to `COc1cc2ccc(=O)oc2cc1OC(=O)c1c(-c2ccc([N+](=O)[O-])cc2)n[nH]c1C`, the pIC50 in assay [1], in assay [3] and in assay [4] was below 4.60 throughout.
On to `COc1cc2cc(NC(=O)c3c(C)noc3-c3ccc(Cl)cc3)c(=O)oc2cc1OCCN1CCOCC1`, for which the pIC50 in assay [1], in assay [3] and in assay [4] was below 4.60 in each case.
As for `COc1cc2ccc(=O)oc2cc1OC(=O)c1c(-c2ccccc2)n[nH]c1C`, the pIC50 in assay [1], in assay [3] and in assay [4] was below 4.60 in each case.
As to `COc1cc2ccc(=O)oc2cc1OC(=O)c1c(C)noc1-c1ccccc1F`, the pIC50 in assay [1], in assay [3] and in assay [4] was below 4.60 each time.
